Active and inactive are the calls of the source. The calls are words filed in the database; no cut-off is given here.
How the values were obtained:
[1] = Induction of GAG priming in CHO pgsA-745 cells assessed as change in UA-GalNAc relative intensity level at 10 uM incubated for 24 hrs by LC-MS analysis (reference value: 8.99); format: functional, Cricetulus griseus
Outline: (§1)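 Disaccharide LC-MS: CHO pgsA-745 cells treated at 10 μM in 0.1% DMSO, GAGs purified from cells or medium, digested with 1 mU chondroitinase ABC (5 mM NH4Ac pH 7.0, 37 °C, 24 h); treated samples PMP-labelled, DMSO controls D5-PMP-labelled, mixed at equal cellular protein (1 mg), co-injected on C18 capillary LC, negative-ion MS; paired ion intensities compared.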

[2] = Induction of GAG priming in CHO pgsA-745 cells assessed as increase in non-sulfated delta-UA-GalNAc level in from the cell culture media at 10 uM incubated for 24 hrs by LC-MS analysis relative to control; format: functional; details: Cricetulus griseus, time 48 hrs, in the assay text read “incubated for 48 hrs” for “incubated for 24 hrs”; outline: as §1
CHO [3] = experiment: Induction of GAG biosynthesis in CHO pgsA-745 cells assessed as increase in GlcN level in culture media at 10 uM incubated for 48 hrs by immunostaining based confocal microscopic analysis relative to control; format: functional, cell-based; details: Cricetulus griseus
[4] = Induction of GAG priming in CHO pgsA-745 cells assessed as change in UA-GalNAc6S relative intensity level at 10 uM incubated for 24 hrs by LC-MS analysis (reference value: 9.52); format: functional; details: Cricetulus griseus, time 48 hrs, in the assay text read “incubated for 48 hrs” for “incubated for 24 hrs”; outline: as §1
[5] = Induction of GAG priming in CHO pgsA-745 cells assessed as increase in delta-UA-GalNAc6S level in from the cell culture media at 10 uM incubated for 24 hrs by LC-MS analysis relative to control; format: functional; details: Cricetulus griseus, time 48 hrs, in the assay text read “incubated for 48 hrs” for “incubated for 24 hrs”; outline: as §1
CHO [6] = experiment: Induction of GAG priming in CHO pgsA-745 cells assessed as increase in FGF7/GAGs/FGFR2B ternary complex formation at 10 uM incubated for 24 hrs by confocal microscopy; format: functional, cell-based; details: Cricetulus griseus
Outline: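 Ternary complex assay: CHO pgsA-745 cells on coverslips treated 10 μM with 0.1% DMSO for 24 h at 37 °C, fixed in 4% formaldehyde 15 min, then incubated sequentially with FGFR2B-Fc, FGF7 and Protein A-Alexa Fluor 647; bound receptor imaged by confocal microscopy at 665 nm […].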

[7] = Induction of GAG priming in CHO pgsA-745 cells assessed as increase in delta-UA-GalNAc4S level in from the cell culture media at 10 uM incubated for 24 hrs by LC-MS analysis relative to control; format: functional; details: Cricetulus griseus, time 48 hrs, in the assay text read “48 hrs” for “24 hrs”; outline: as §1
CHO [8] = experiment: (§2) Induction of GAG biosynthesis in CHO pgsA-745 cells assessed as increase in GalN level at 10 uM incubated for 48 hrs by immunostaining based confocal microscopic analysis relative to control; format: functional; details: Cricetulus griseus
CHO [9] = experiment: Induction of GAG biosynthesis in CHO pgsA-745 cells assessed as increase in GalN level in culture media at 10 uM incubated for 48 hrs by immunostaining based confocal microscopic analysis relative to control; format: functional, cell-based; details: Cricetulus griseus
[10] = Induction of GAG priming in CHO pgsA-745 cells assessed as change in UA-GalNAc4S relative intensity level at 10 uM incubated for 24 hrs by LC-MS analysis (reference value: 1.01); format: functional; details: Cricetulus griseus, time 48 hrs, in the assay text read “incubated for 48 hrs” for “incubated for 24 hrs”; outline: as §1
CHO [11] = experiment: (§3) Induction of GAG biosynthesis in CHO pgsA-745 cells assessed as increase in GlcN level at 10 uM incubated for 48 hrs by immunostaining based confocal microscopic analysis relative to control; format: functional; details: Cricetulus griseus
HCT-116 [12] = experiment: Induction of apoptosis in human HCT-116 cells assessed as increase in late apoptosis level at 40 uM incubated for 24 hrs by annexin-V/propidium iodide staining based flow cytometry relative to control; format: functional, cell-based
Outline: (§4)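 HCT116 cells were seeded at 6 × 10^4 cells/well and treated 24 h later in medium containing 0.1% DMSO, with DMSO alone as the control. Floating and trypsinized adherent cells were pooled and washed in binding buffer. They were stained with Annexin V/PI for 15 min at room temperature and read by flow cytometry. Early apoptotic cells were FITC+/PI−; late apoptotic cells were FITC+/PI+.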

NCI-H1299 = experiment: Cytotoxicity in human NCI-H1299 cells assessed as reduction in cell viability incubated for 48 hrs by resazurin dye based assay; format: functional; details: for IC50: NCI-H1299, 48 h
Outline: (§5)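 Cells seeded at 2000/well, 24 h later exposed to serial dilutions (0.1% DMSO vehicle) in complete medium for 48 h; resazurin (2 mg/mL stock) then added for 16 h; fluorescence at 544 nm excitation/595 nm emission, proportional to living cells. Triplicate wells, repeated twice; IC50 from concentration-response.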

HCT-116 [13] = experiment: Induction of cell cycle arrest at S phase in human HCT-116 cells at 40 uM incubated for 24 hrs by propidium iodide /RNase staining based flow cytometry; format: functional
Outline: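 HCT116 cells (6 × 10^4/well) were seeded, then exposed 24 h later in complete medium, with 0.1% DMSO as the control. After 24 h, medium cells and trypsinized adherent cells were combined. Pellets were fixed in 70% ethanol at 4 °C overnight and stained with PI/RNase buffer for 15 min at room temperature. Phase distribution (G0/G1, S, G2/M) was measured by flow cytometry.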

HCT-116 [14] = experiment: Induction of apoptosis in human HCT-116 cells assessed as increase in early apoptosis level at 40 uM incubated for 24 hrs by annexin-V/propidium iodide staining based flow cytometry relative to control; format: functional, cell-based; outline: as §4
HT-29 = experiment: Cytotoxicity in human HT-29 cells assessed as reduction in cell viability incubated for 48 hrs by resazurin dye based assay; format: functional; details: for IC50: HT-29, 48 h; outline: as §5
A549 = experiment: Cytotoxicity in human A549 cells assessed as reduction in cell viability incubated for 48 hrs by resazurin dye based assay; format: functional; details: for IC50: A549, 48 h; outline: as §5
HCT-116 [15] = experiment: Cytotoxicity in human HCT-116 cells assessed as reduction in cell viability incubated for 48 hrs by resazurin dye based assay; format: functional; details: for IC50: HCT-116, 48 h; outline: as §5
[16] = Induction of GAG priming in CHO pgsA-745 cells assessed as change in UA-GalNAc relative intensity level at 10 uM incubated for 24 hrs by LC-MS analysis (reference value: 44.74); format: functional, Cricetulus griseus; outline: as §1
HCT-116 [17] = experiment: Induction of cell cycle arrest in human HCT-116 cells assessed as increase in G2/M cell population level at 12.5 uM incubated for 24 hrs by propidium iodide /RNase staining based flow cytometry relative to control; format: functional
Outline: (§6)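 HCT116 cells (6 × 10^4/well, six-well plates) treated after 24 h for 24 h (12.5 or 15 μM for one conjugate, 20 μM for others; 0.1% DMSO vehicle); floating and trypsinized cells fixed in 70% ethanol at 4 °C overnight, stained with PI/RNase 15 min at room temperature, DNA content by flow cytometry; phase distribution versus control.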

[18] = Induction of GAG priming in CHO pgsA-745 cells assessed as increase in non-sulfated delta-UA-GalNAc level in from the cell culture media at 10 uM incubated for 48 hrs by LC-MS analysis relative to control; details: Cricetulus griseus
HCT-116 [19] = experiment: Induction of apoptosis in human HCT-116 cells assessed as late apoptosis level at 12.5 uM […] by annexin-V/propidium iodide staining based flow cytometry relative to control; format: functional
[20] = as §2; format: functional, Cricetulus griseus
[21] = Induction of GAG priming in CHO pgsA-745 cells assessed as change in UA-GalNAc4S relative intensity level at 10 uM incubated for 24 hrs by LC-MS analysis (reference value: 2.9); format: functional; details: Cricetulus griseus, time 48 hrs, in the assay text read “incubated for 48 hrs” for “incubated for 24 hrs”; outline: as §1
[22] = Induction of GAG priming in CHO pgsA-745 cells assessed as change in UA-GalNAc6S relative intensity level at 10 uM incubated for 24 hrs by LC-MS analysis (reference value: 29.19); format: functional; details: Cricetulus griseus, time 48 hrs, in the assay text read “incubated for 48 hrs” for “incubated for 24 hrs”; outline: as §1
HCT-116 [23] = experiment: Induction of apoptosis in human HCT-116 cells assessed as increase in early apoptosis level at 7.5 uM […] by annexin-V/propidium iodide staining based flow cytometry relative to control; format: functional
HCT-116 [24] = experiment: Induction of apoptosis in human HCT-116 cells assessed as increase in late apoptosis level at 7.5 uM […] by annexin-V/propidium iodide staining based flow cytometry relative to control; format: functional, cell-based
CHO [25] = experiment: Induction of GAG priming in CHO pgsA-745 cells assessed as increase in specific CS staining […] at 10 uM incubated for 24 hrs by immunostaining based flow cytometry; format: functional, cell-based; details: Cricetulus griseus
Outline: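 CHO pgsA-745 cells treated 10 μM with 0.1% DMSO 24 h at 37 °C, trypsinized, fixed in 4% formaldehyde, digested with 1 mU chondroitinase ABC 20 min at 37 °C, stained overnight at 4 °C with mAb 2B6 then Alexa Fluor 488 anti-mouse secondary; fluorescence intensity read by flow cytometry.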

HCT-116 [26] = experiment: Induction of cell cycle arrest in human HCT-116 cells assessed as G2/M cell population level at 15 uM incubated for 24 hrs by propidium iodide /RNase staining based flow cytometry; format: functional; outline: as §6
HCT-116 [27] = experiment: Induction of cell cycle arrest in human HCT-116 cells assessed as G2/M cell population level at 12.5 uM incubated for 24 hrs by propidium iodide /RNase staining based flow cytometry; format: functional; outline: as §6
HCT-116 [28] = experiment: Induction of apoptosis in human HCT-116 cells assessed as early apoptosis level at 12.5 uM […] by annexin-V/propidium iodide staining based flow cytometry relative to control; format: functional
[29] = as §3; format: functional, Cricetulus griseus
HCT-116 [30] = experiment: Induction of cell cycle arrest in human HCT-116 cells assessed as increase in G2/M cell population level at 20 uM incubated for 24 hrs by propidium iodide /RNase staining based flow cytometry relative to control; format: functional; outline: as §6
HCT-116 [31] = experiment: Induction of apoptosis in human HCT-116 cells assessed as increase in late apoptosis level at 40 uM incubated for 48 hrs by annexin-V/propidium iodide staining based flow cytometry relative to control

Row | Compound | Activity (CHO [3]) | fold change (FC) [5] | Activity (CHO [6]) | fold change (FC) [7] | Activity (CHO [9]) | IC50 (NCI-H1299) | Activity (HCT-116 [14]) | IC50 (HT-29) | IC50 (A549) | IC50 (HCT-116 [15]) | Activity (HCT-116 [30]) | Activity (HCT-116 [31]) | further results
1 | O[C@@H]1[C@@H](O)[C@H](Oc2ccccc2)OC[C@H]1O | Active | 10.5 | inactive | <=99 | Active |  |  |  |  |  |  |  | fold change (FC) [1]: 100; fold change (FC) [2]: 11; fold change (FC) [4]: 100; Activity (CHO [8]): Active; fold change (FC) [10]: 100; Activity (CHO [11]): Active
2 | O=c1c2ccccc2[se]n1-c1ccccc1 [EBSELEN] |  |  |  |  |  | 27.7 µM | Active | 50.4 µM | 16.8 µM | 50 µM |  |  | Activity (HCT-116 [12]): Active; Activity (HCT-116 [13]): Active
3 | CC(=O)O[C@@H]1[C@@H](OC(C)=O)[C@H](OC(C)=O)CO[C@H]1n1[se]c2ccccc2c1=O | inactive | 3.4 | Active | 34.5 | inactive | 7 µM |  | 7.3 µM | 7 µM | 6.4 µM |  |  | fold change (FC) [16]: 100; fold change (FC) (HCT-116 [17]): 1.3; fold change (FC) [18]: 2.24; Activity (HCT-116 [19]): 13.18%; Activity (NCI-H1299): Dose-dependent effect; fold change (FC) [20]: 27.6; fold change (FC) [21]: 100; fold change (FC) [22]: 100; fold change (FC) (HCT-116 [23]): 27.7; Activity (HCT-116 [24]): Active; Activity (CHO [25]): Active; Activity (HCT-116 [26]): 51.9%; Activity (HCT-116 [27]): 45.2%; Activity (HCT-116 [28]): 10.97%; Activity (HT-29): Dose-dependent effect; fold change (FC) [29]: 12.2; Activity (A549): Dose-dependent effect; Activity (HCT-116 [15]): Dose-dependent effect
4 | CC(=O)OC[C@H]1O[C@@H](O[C@H]2[C@H](OC(C)=O)[C@@H](OC(C)=O)[C@H](n3[se]c4ccccc4c3=O)O[C@@H]2COC(C)=O)[C@H](OC(C)=O)[C@@H](OC(C)=O)[C@H]1OC(C)=O |  |  |  |  |  | 34 µM | Active | 32.3 µM | 36.5 µM | 24.2 µM | Active | Active | 
5 | CC(=O)OC[C@H]1O[C@@H](n2[se]c3ccccc3c2=O)[C@H](OC(C)=O)[C@@H](OC(C)=O)[C@@H]1OC(C)=O |  |  |  |  |  | 19 µM | Active | 11.9 µM | 20.4 µM | 18 µM | Active | Active | 
6 | CC(=O)OC[C@H]1O[C@@H](n2[se]c3ccccc3c2=O)[C@H](OC(C)=O)[C@@H](OC(C)=O)[C@H]1OC(C)=O |  |  |  |  |  | 21.6 µM | Active | 19.3 µM | 25.2 µM | 17.8 µM | Active | Active | 

Source: ChEMBL document CHEMBL4715820, “Aglycone Ebselen and β-d-Xyloside Primed Glycosaminoglycans Co-contribute to Ebselen β-d-Xyloside-Induced Cytotoxicity” (J Med Chem, 2018)
